Assay results reported in ChEMBL document CHEMBL1177799 (Bioorg Med Chem Lett, 2010).

Experiments:
Adenosine receptor A2a = Adenosine receptor A2a (Homo sapiens, UniProt P29274); test: Displacement of [3H]-ZM241385 from human adenosine A2A receptor expressed in CHO-K1 cells after 1 hr by scintillation counting; format: cell-based
Adenosine receptor A2b [1] = target: T1, Adenosine receptor A2b (Homo sapiens, UniProt P29275); test: Displacement of [3H]ZM241385 from human adenosine A2B receptor expressed in CHO cells after 1 hr by scintillation counting; format: cell-based
T1 sequence (P29275 whole entry): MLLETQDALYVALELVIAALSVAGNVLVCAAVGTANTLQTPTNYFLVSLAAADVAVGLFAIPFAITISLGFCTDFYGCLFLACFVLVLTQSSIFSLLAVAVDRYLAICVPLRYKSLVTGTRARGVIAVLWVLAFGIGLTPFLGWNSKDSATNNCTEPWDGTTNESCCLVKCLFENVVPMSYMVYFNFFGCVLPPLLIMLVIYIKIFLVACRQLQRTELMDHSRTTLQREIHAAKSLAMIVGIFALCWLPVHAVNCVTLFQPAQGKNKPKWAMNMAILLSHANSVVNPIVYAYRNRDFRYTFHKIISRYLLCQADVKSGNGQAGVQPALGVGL
Summary of the method: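 Whole CHO cells expressing human A2B receptor, harvested mechanically from 80% confluent flasks, frozen, then resuspended in assay buffer on assay day. Competition against [3H]ZM241385 (30 nM final), 1 h at room temperature with shaking. Harvest on 0.5% polyethyleneimine-treated filter plates, air-dried, scintillation counting.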

Adenosine receptor A2b [2] = target: T1, Adenosine receptor A2b; test: Antagonist activity at human adenosine A2B receptor expressed in CHO cells assessed as inhibition of adenosine-induced cAMP production; format: functional, cell-based
Summary of the method: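 CHO cells stably transfected with human A2B receptor, grown overnight as monolayer (7500 cells/well), washed with Krebs buffer, then exposed to compounds in Krebs buffer (final DMSO 1.1%) for 20–25 min. Wells emptied, cells lysed and cAMP measured with an enzyme-fragment complementation cAMP kit for adherent cells.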

Adenosine receptor A1 = target: T2, Adenosine receptor A1 (Homo sapiens, UniProt P30542); test: Displacement of [3H]-DPCPX from human adenosine A1 receptor expressed in CHO-K1 cells after 1 hr by scintillation counting; format: cell-based
T2 sequence (P30542 whole entry): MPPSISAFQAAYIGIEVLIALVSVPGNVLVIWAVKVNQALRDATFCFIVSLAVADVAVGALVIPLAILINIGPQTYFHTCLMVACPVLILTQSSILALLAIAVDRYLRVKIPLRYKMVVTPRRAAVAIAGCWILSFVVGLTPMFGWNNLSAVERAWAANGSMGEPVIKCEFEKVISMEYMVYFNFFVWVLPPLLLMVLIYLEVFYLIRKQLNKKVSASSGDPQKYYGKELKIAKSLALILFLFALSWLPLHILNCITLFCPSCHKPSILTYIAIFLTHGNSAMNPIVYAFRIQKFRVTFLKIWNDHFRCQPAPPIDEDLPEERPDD
Summary of the method: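 Commercial human A1 membranes (10 µg/well) in HEPES 50 mM, NaCl 100 mM, MgCl2 1 mM buffer; competition against [3H]-DPCPX (4.8 nM final), 1 h at room temperature with orbital shaking. Filtration harvest on polyethyleneimine-treated (0.5%) glass-fibre plates, air-dried, scintillation counting.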

[3] = Extrapolated AUC in Han Wistar rat at 50 mg/kg, po up to 24 hrs by LC-MS analysis; format: ADME, organism-based; design: time < 24 hr, dose 50 mg/kg, route oral; details: in vivo
[4] = Extrapolated AUC in Han Wistar rat at 2.5 mg/kg, iv up to 24 hrs by LC-MS analysis; format: ADME, organism-based; design: time < 24 hr, dose 2.5 mg/kg, route intravenous; details: in vivo
[5] = Cmax in Han Wistar rat at 50 mg/kg, po up to 24 hrs by LC-MS analysis; format: ADME, organism-based; design: dose 50 mg/kg, route oral; details: in vivo
[6] = Clearance in Han Wistar rat at 2.5 mg/kg, iv up to 24 hrs by LC-MS analysis; format: ADME, organism-based; design: dose 2.5 mg/kg, route intravenous; details: in vivo
Summary of the method: (§1)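 Male Han Wistar rats (n = 4) received a single 2.5 mg/kg intravenous tail-vein injection in DMA/PEG 400/40% HPBCD/H₂O. Plasma was sampled up to 24 h after dosing, and plasma drug levels were measured by LC–MS to derive the PK parameters.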

[7] = Volume of distribution in Han Wistar rat at 2.5 mg/kg, iv up to 24 hrs by LC-MS analysis; format: ADME, organism-based; design: dose 2.5 mg/kg, route intravenous; details: in vivo; summary of the method: as §1
Adenosine receptor A3 = target: T3, Adenosine receptor A3 (Homo sapiens, UniProt P0DMS8); test: Binding affinity to adenosine A3 receptor
T3 sequence (P0DMS8 whole entry): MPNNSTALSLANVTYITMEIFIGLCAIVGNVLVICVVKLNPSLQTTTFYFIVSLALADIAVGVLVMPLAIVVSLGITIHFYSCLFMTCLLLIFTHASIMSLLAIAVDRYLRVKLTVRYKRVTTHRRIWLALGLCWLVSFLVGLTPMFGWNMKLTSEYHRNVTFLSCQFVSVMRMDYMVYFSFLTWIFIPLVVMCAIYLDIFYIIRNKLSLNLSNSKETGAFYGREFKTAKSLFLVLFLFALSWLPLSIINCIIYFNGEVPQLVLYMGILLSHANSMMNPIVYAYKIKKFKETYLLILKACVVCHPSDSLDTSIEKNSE

[8] = Half life in Han Wistar rat at 50 mg/kg, po up to 24 hrs by LC-MS analysis; format: ADME, organism-based; design: dose 50 mg/kg, route oral; details: in vivo
Summary of the method: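 Male Han Wistar rats (n = 4 per route): iv 2.5 mg/kg via tail vein in DMA/PEG 400/40% HPBCD/H2O, or po 50 mg/kg in Capmul PG8 by intubation tube. Plasma sampled up to 24 h after dosing, drug levels measured by LC–MS.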

Chain of Adenosine receptor A2a (P29274 whole entry): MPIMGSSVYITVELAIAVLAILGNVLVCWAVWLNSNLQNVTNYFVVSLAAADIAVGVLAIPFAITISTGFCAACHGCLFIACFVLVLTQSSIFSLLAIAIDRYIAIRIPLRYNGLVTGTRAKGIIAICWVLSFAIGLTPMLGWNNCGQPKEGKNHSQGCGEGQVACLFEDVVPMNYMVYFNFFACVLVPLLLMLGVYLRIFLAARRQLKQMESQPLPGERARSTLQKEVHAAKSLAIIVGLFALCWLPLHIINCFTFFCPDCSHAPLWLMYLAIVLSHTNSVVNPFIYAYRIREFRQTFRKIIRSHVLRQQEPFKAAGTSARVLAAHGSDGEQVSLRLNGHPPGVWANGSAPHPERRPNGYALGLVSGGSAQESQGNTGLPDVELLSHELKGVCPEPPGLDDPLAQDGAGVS

Ki (Adenosine receptor A2a) [µM] | Ki (Adenosine receptor A2b [1]) [µM] | IC50 (Adenosine receptor A2b [2]) [µM] | Ki (Adenosine receptor A1) [µM] | SMILES | also measured
0.05 | 0.01 | 0.028 | 0.071 | CCN(C(C)=O)c1ccc(OC)c2nc(NC(=O)c3ccc(C#N)cc3)sc12 | 
0.092 | 0.019 | 0.036 | 0.39 | CCN(C(C)=O)c1ccc(OC)c2nc(NC(=O)c3ccc(S(C)(=O)=O)cc3)sc12 | 
0.015 |  | 0.023 | 0.03 | CCN(C(C)=O)c1ccc(Cl)c2nc(NC(=O)c3ccc(F)cc3)sc12 | 
0.48 |  | 0.6 | 1.6 | COc1ccc(N(CC(=O)N(C)C)C(C)=O)c2sc(NC(=O)c3ccc(F)cc3)nc12 | 
0.076 | 0.007 | 0.021 | 0.16 | CCN(C(C)=O)c1ccc(OC)c2nc(NC(=O)c3ccc(C(=O)N4CCOCC4)cc3)sc12 | 
0.1 | 0.004 | 0.016 | 0.3 | CCN(C(C)=O)c1ccc(OC)c2nc(NC(=O)c3ccc(C(=O)N4CCCCC4)cc3)sc12 | 
0.066 | 0.018 | 0.021 | 0.078 | CCN(C(C)=O)c1ccc(OC)c2nc(NC(=O)c3ccc(-n4cccn4)cc3)sc12 | 
0.046 | 0.022 | 0.037 | 0.11 | CCN(C(C)=O)c1ccc(OC)c2nc(NC(=O)c3ccc(NS(C)(=O)=O)cc3)sc12 | 
2.2 |  | 6 | 2.6 | COc1ccc(N(CC(=O)O)C(C)=O)c2sc(NC(=O)c3ccc(F)cc3)nc12 | 
0.051 | 0.008 | 0.021 | 0.1 | CCN(C(C)=O)c1ccc(OC)c2nc(NC(=O)c3ccnn3C)sc12 | AUC at 24 h [3]: 74.4 µg·h/mL; AUC at 24 h [4]: 0.929 µg·h/mL; Cmax [5]: 7.42 µg/mL; clearance [6]: 2.76 L/h/kg; Vd [7]: 3 L/kg; Ki (Adenosine receptor A3): 0.08 µM; half-life [8]: 2.1 h
0.25 | 0.13 | 0.35 | 1.6 | COc1ccc(NC(C)=O)c2sc(NC(=O)c3ccc(F)cc3)nc12 | 
0.018 |  | 0.007 | 0.035 | CCN(C(C)=O)c1ccc(OC)c2nc(NC(=O)c3cc[nH]c3)sc12 | 
0.33 |  | 0.35 | 0.79 | CNC(=O)CN(C(C)=O)c1ccc(OC)c2nc(NC(=O)c3ccc(F)cc3)sc12 | 
0.16 |  | 0.06 | 0.56 | COc1ccc(N(CC(N)=O)C(C)=O)c2sc(NC(=O)c3ccc(F)cc3)nc12 | 
0.084 |  | 0.021 | 0.185 | CCN(C(C)=O)c1ccc(OC)c2nc(NC(=O)c3ccc(C(=O)NC)cc3)sc12 | 
0.089 | 0.018 | 0.038 | 0.12 | CCN(C(C)=O)c1ccc(OC)c2nc(NC(=O)c3ccc(C(=O)N4CCN(C)CC4)cc3)sc12 | 
 |  | 0.021 |  | CCN(C(C)=O)c1ccc(OC)c2nc(NC(=O)c3cn[nH]c3)sc12 | 

Ki (Adenosine receptor A2a) [µM] | Ki (Adenosine receptor A2b [1]) [µM] | IC50 (Adenosine receptor A2b [2]) [µM] | Ki (Adenosine receptor A1) [µM] | SMILES | also measured
0.041 | 0.019 | 0.029 |  | CCN(C(C)=O)c1ccc(OC)c2nc(NC(=O)c3cnn(C)c3)sc12 | 
0.003 | 0.006 | 0.012 | 0.009 | CCN(C(C)=O)c1ccc(OC)c2nc(NC(=O)c3cnn(Cc4cccc(F)c4)c3)sc12 | 
0.068 |  | 0.016 | 0.05 | CCN(C(C)=O)c1ccc(OC)c2nc(NC(=O)c3ccc(C(=O)N4CCCC4)cc3)sc12 | 
0.08 | 0.023 | 0.028 | 0.13 | CCN(C(C)=O)c1ccc(OC)c2nc(NC(=O)c3ccc(-n4cnnn4)cc3)sc12 | 
0.029 |  | 0.042 | 0.1 | COc1ccc(N(CCCO)C(C)=O)c2sc(NC(=O)c3ccc(F)cc3)nc12 | 
0.005 |  | 0.008 | 0.023 | COC(=O)CN(C(C)=O)c1ccc(OC)c2nc(NC(=O)c3ccc(F)cc3)sc12 | 
0.038 |  | 0.033 | 0.11 | COCCN(C(C)=O)c1ccc(OC)c2nc(NC(=O)c3ccc(F)cc3)sc12 | 
0.022 | 0.013 | 0.012 | 0.066 | CCN(C(C)=O)c1ccc(OC)c2nc(NC(=O)c3ccc(F)cc3)sc12 | 
0.039 | 0.022 | 0.015 | 0.066 | COc1ccc(N(C)C(C)=O)c2sc(NC(=O)c3ccc(F)cc3)nc12 | 
0.098 |  | 0.077 | 0.45 | COc1ccc(N(CCO)C(C)=O)c2sc(NC(=O)c3ccc(F)cc3)nc12 | 
0.061 |  | 0.23 | 0.03 | COc1ccc(N(C(C)=O)C(F)F)c2sc(NC(=O)c3ccc(F)cc3)nc12 | 
0.035 |  | 0.04 | 0.042 | COc1ccc(N(CC(F)(F)F)C(C)=O)c2sc(NC(=O)c3ccc(F)cc3)nc12 | 
 |  | 0.019 |  | COc1ccc(N(C(C)=O)C(C)C)c2sc(NC(=O)c3ccc(F)cc3)nc12 | 
0.17 | 0.015 | 0.035 | 0.185 | CCN(C(C)=O)c1ccc(OC)c2nc(NC(=O)c3ccc(C(=O)OC)cc3)sc12 | 
0.077 | 0.008 | 0.019 | 0.15 | CCN(C(C)=O)c1ccc(OC)c2nc(NC(=O)c3ccc(-n4ccnc4)cc3)sc12 | 
0.071 | 0.004 | 0.019 | 0.41 | CCN(C(C)=O)c1ccc(OC)c2nc(NC(=O)c3ccc(CN(C)S(C)(=O)=O)cc3)sc12 | 
0.026 | 0.013 | 0.013 | 0.18 | CCN(C(C)=O)c1ccc(OC)c2nc(NC(=O)c3ccc(C(=O)N(C)CCOC)cc3)sc12 | 

SMILES | Ki (Adenosine receptor A2a) [µM] | Ki (Adenosine receptor A2b [1]) [µM] | IC50 (Adenosine receptor A2b [2]) [µM] | Ki (Adenosine receptor A1) [µM] | also measured
CCN(C(C)=O)c1ccc(OC)c2nc(NC(=O)c3cnn(Cc4cccc(C(F)(F)F)c4)c3)sc12 | 0.003 | 0.004 | 0.006 | 0.006 | 
COc1ccc(N(CC(C)C)C(C)=O)c2sc(NC(=O)c3ccc(F)cc3)nc12 | 0.003 |  | 0.023 | 0.037 | 
CCN(C(C)=O)c1ccc(OC)c2nc(NC(=O)c3ccc(CN4CCCC4=O)cc3)sc12 | 0.027 | 0.014 | 0.028 | 0.4 | 
